Data taken from ChEMBL document CHEMBL3525986, “Nicotinamide N-oxidation by CYP2E1 in human liver microsomes” (Drug Metab Dispos, 2013).

Substrate: NC(=O)c1cccnc1
Assay: Drug metabolism in human liver microsomes assessed as CYP2E1-mediated nicotinamide N-oxide formation after 30 mins by HPLC analysis
Assay type: ADME
Summary of the method: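 Pooled human liver microsomes at 1 mg/ml in 0.1 M NaH2PO4, pH 7.4, with 1mM NADPH were preincubated 2 min at 37°C. NAM was added at varied concentrations and run 30 min, then stopped with ice-cold methanol. N-oxide was measured by HILIC HPLC with UV at 254 nm against a standard curve. Km and Vmax came from a Michaelis-Menten nonlinear fit. Triplicates.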

B1: Cytochrome P450 2E1 (Homo sapiens) (protein)
chain: MSALGVTVALLVWAAFLLLVSMWRQVHSSWNLPPGPFPLPIIGNLFQLELKNIPKSFTRLAQRFGPVFTLYVGSQRMVVMHGYKAVKEALLDYKDEFSGRGDLPAFHAHRDRGIIFNNGPTWKDIRRFSLTTLRNYGMGKQGNESRIQREAHFLLEALRKTQGQPFDPTFLIGCAPCNVIADILFRKHFDYNDEKFLRLMYLFNENFHLLSTPWLQLYNNFPSFLHYLPGSHRKVIKNVAEVKEYVSERVKEHHQSLDPNCPRDLTDCLLVEMEKEKHSAERLYTMDGITVTVADLFFAGTETTSTTLRYGLLILMKYPEIEEKLHEEIDRVIGPSRIPAIKDRQEMPYMDAVVHEIQRFITLVPSNLPHEATRDTIFRGYLIPKGTVVVPTLDSVLYDNQEFPDPEKFKPEHFLNENGKFKYSDYFKPFSTGKRVCAGEGLARMELFLLLCAILQHFNLKPLVDPKDIDLSPIHIGFGCIPPRYKLCVIPRS
B1 showed a Km of 2980 µM and a Vmax of 6.01e-05 µmol/min/mg.
